Measurements reported in publication PMC6606825 (Journal of Ginseng Research, 2018).

Experiment: Pharmacokinetics of CK and its metabolite 20
Format: in vivo, healthy Chinese volunteers
Procedure, shortened: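 Healthy adults given one oral tablet dose fasting (overnight, or 10 h in a crossover food-effect arm); 30 subjects from the 100/200/400 mg groups were pooled with 24 from 200 mg fasting periods. Plasma was stored at −70°C, extracted with MTBE plus internal standards and assayed by LC-MS/MS. Cmax was observed and AUClast calculated by linear trapezoid, each divided by dose. The metabolite/parent ratio was also calculated. Genotyping used Sequenom MassARRAY, and log-transformed values were compared by one-way ANOVA.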

[1] = ABCC4 rs1151471 CC, n = 2, mean (SD)
[2] = ABCC4 rs2274406 TT (first line), mean (SD)
[3] = ABCC4 rs2274406 TT (third line), mean (SD)
[4] = ABCG2 rs2054576 AA (first line), mean (SD)
[5] = ABCG2 rs2054576 AA (third line), mean (SD)

dose-normalized exposure among the groups (100, 200, 400 mg single-dose groups and food-effect trial, fasting): not significantly different | CK AUClast/D (ABCB1 rs1045642 AA, mean (SD)): 28.81 (11.93) | CK Cmax/D (ABCB1 rs1045642 AA, mean (SD)): 4.03 (1.47) | CK AUClast/D (ABCB1 rs1045642 AG, mean (SD)): 27.71 (15.58) | CK Cmax/D (ABCB1 rs1045642 AG, mean (SD)): 3.50 (1.91) | CK AUClast/D (ABCB1 rs1045642 GG, mean (SD)): 31.19 (22.91) | CK Cmax/D (ABCB1 rs1045642 GG, mean (SD)): 4.13 (2.82) | CK AUClast/D (ABCB1 rs1128503 AA, mean (SD)): 28.07 (15.30) | CK Cmax/D (ABCB1 rs1128503 AA, mean (SD)): 3.67 (1.80) | CK AUClast/D (ABCB1 rs1128503 AG, mean (SD)): 28.43 (20.03) | CK Cmax/D (ABCB1 rs1128503 AG, mean (SD)): 3.66 (2.34) | CK AUClast/D (ABCB1 rs1128503 GG, mean (SD)): 33.81 (17.43) | CK Cmax/D (ABCB1 rs1128503 GG, mean (SD)): 4.67 (3.44) | CK AUClast/D (ABCB1 rs2032582 AA, mean (SD)): 26.68 (12.71) | CK Cmax/D (ABCB1 rs2032582 AA, mean (SD)): 3.81 (2.02) | CK AUClast/D (ABCB1 rs2032582 CA, mean (SD)): 27.47 (15.11) | CK Cmax/D (ABCB1 rs2032582 CA, mean (SD)): 3.46 (1.72) | CK AUClast/D (ABCB1 rs2032582 CC, mean (SD)): 33.69 (25.60) | CK Cmax/D (ABCB1 rs2032582 CC, mean (SD)): 4.42 (3.14) | CK AUClast/D (ABCC2 rs717620 CC, mean (SD)): 31.60 (19.89) | CK Cmax/D (ABCC2 rs717620 CC, mean (SD)): 3.98 (2.30) | CK AUClast/D (ABCC2 rs717620 CT, mean (SD)): 25.18 (13.50) | CK Cmax/D (ABCC2 rs717620 CT, mean (SD)): 3.48 (2.01) | CK AUClast/D (ABCC2 rs2273697 GA, mean (SD)): 35.66 (26.59) | CK Cmax/D (ABCC2 rs2273697 GA, mean (SD)): 4.74 (3.23) | CK AUClast/D (ABCC2 rs2273697 GG, mean (SD)): 25.98 (12.06) | CK Cmax/D (ABCC2 rs2273697 GG, mean (SD)): 3.35 (1.44) | CK AUClast/D (ABCC2 rs2756109 GG, mean (SD)): 27.59 (12.16) | CK AUClast/D (ABCC2 rs3740066 CC, mean (SD)): 32.09 (20.46) | CK Cmax/D (ABCC2 rs3740066 CC, mean (SD)): 4.02 (2.37) | CK Cmax/D (ABCC2 rs3740066 CT, mean (SD)): 3.3 (1.87) | CK AUClast/D (ABCC2 rs3740066 TT, n = 1): 55.95 (—) | CK Cmax/D (ABCC2 rs3740066 TT, n = 1): 6.24 (—) | CK AUClast/D (ABCC3 rs4148416 CC, mean (SD)): 29.20 (18.77) | CK Cmax/D (ABCC3 rs4148416 CC, mean (SD)): 3.72 (2.07) | CK AUClast/D (ABCC3 rs4148416 CT, mean (SD)): 27.15 (14.29) | CK Cmax/D (ABCC3 rs4148416 CT, mean (SD)): 3.78 (2.53) | CK AUClast/D (ABCC3 rs4793665 CT, mean (SD)): 29.14 (12.55) | CK Cmax/D (ABCC3 rs4793665 CT, mean (SD)): 4.04 (2.17) | CK AUClast/D (ABCC3 rs4793665 TT, mean (SD)): 28.53 (18.94) | CK Cmax/D (ABCC3 rs4793665 TT, mean (SD)): 3.65 (2.19) | CK AUClast/D (ABCC3 rs12051822 GA, mean (SD)): 23.66 (11.90) | CK Cmax/D (ABCC3 rs12051822 GA, mean (SD)): 3.09 (1.13) | CK AUClast/D (ABCC3 rs12051822 GG, mean (SD)): 30.37 (18.95) | CK Cmax/D (ABCC3 rs12051822 GG, mean (SD)): 3.96 (2.39) | CK AUClast/D [1]: 13.68 (2.21) | CK Cmax/D [1]: 2.08 (0.39) | CK AUClast/D (ABCC4 rs1151471 TC, mean (SD)): 24.64 (13.71) | CK Cmax/D (ABCC4 rs1151471 TC, mean (SD)): 3.32 (2.06) | CK AUClast/D (ABCC4 rs1151471 TT, mean (SD)): 32.65 (19.80) | CK Cmax/D (ABCC4 rs1151471 TT, mean (SD)): 4.16 (2.32) | CK AUClast/D (ABCC4 rs1189437 GG, n = 1): 12.12 (−) | CK Cmax/D (ABCC4 rs1189437 GG, n = 1): 1.80 (−) | CK AUClast/D (ABCC4 rs1189437 GT, mean (SD)): 20.77 (9.40) | CK Cmax/D (ABCC4 rs1189437 GT, mean (SD)): 2.74 (1.29) | CK AUClast/D (ABCC4 rs1189437 TT, mean (SD)): 31.84 (19.14) | CK Cmax/D (ABCC4 rs1189437 TT, mean (SD)): 4.06 (2.19) | CK AUClast/D (ABCC4 rs1751034 TC, mean (SD)): 18.58 (7.25) | CK Cmax/D (ABCC4 rs1751034 TC, mean (SD)): 2.45 (0.95) | CK AUClast/D (ABCC4 rs1751034 TT, mean (SD)): 32.53 (18.96) | CK Cmax/D (ABCC4 rs1751034 TT, mean (SD)): 4.23 (2.32) | CK AUClast/D (ABCC4 rs2274406 CT, mean (SD)): 28.24 (19.96) | CK Cmax/D (ABCC4 rs2274406 CT, mean (SD)): 3.68 (2.42) | CK AUClast/D [2]: 33.40 (14.80) | CK Cmax/D [2]: 4.70 (2.25) | CK AUClast/D [3]: 26.57 (13.77) | CK Cmax/D [3]: 3.25 (1.32) | CK AUClast/D (ABCC4 rs2274407 CA, mean (SD)): 28.22 (13.76) | CK Cmax/D (ABCC4 rs2274407 CA, mean (SD)): 3.43 (1.35) | CK AUClast/D (ABCC4 rs2274407 CC, mean (SD)): 28.81 (18.82) | CK Cmax/D (ABCC4 rs2274407 CC, mean (SD)): 3.84 (2.38) | CK AUClast/D (ABCC4 rs4148546 AA, mean (SD)): 26.51 (15.61) | CK Cmax/D (ABCC4 rs4148546 AA, mean (SD)): 3.43 (1.93) | CK Cmax/D (ABCC4 rs4148546 GA, mean (SD)): 3.49 (1.91) | CK AUClast/D (ABCC4 rs4148546 GG, mean (SD)): 39.82 (26.88) | CK Cmax/D (ABCC4 rs4148546 GG, mean (SD)): 4.87 (2.88) | CK AUClast/D (ABCC4 rs11568658 CC, mean (SD)): 28.31 (19.56) | CK AUClast/D [4]: 25.61 (12.77) | CK Cmax/D [4]: 3.31 (1.53) | CK AUClast/D [5]: 25.70 (13.01) | CK Cmax/D [5]: 3.29 (1.35) | CK AUClast/D (ABCG2 rs2054576 GA, mean (SD)): 32.78 (22.38) | CK Cmax/D (ABCG2 rs2054576 GA, mean (SD)): 4.31 (2.78) | CK AUClast/D (ABCG2 rs2231142 GG, mean (SD)): 27.45 (13.31) | CK Cmax/D (ABCG2 rs2231142 GG, mean (SD)): 3.51 (1.56) | CK AUClast/D (ABCG2 rs2231142 GT, mean (SD)): 31.50 (23.56) | CK Cmax/D (ABCG2 rs2231142 GT, mean (SD)): 3.89 (2.60) | CK AUClast/D (ABCG2 rs2231142 TT, mean (SD)): 25.70 (13.01) | CK Cmax/D (ABCG2 rs2231142 TT, mean (SD)): 3.29 (1.35) | CK AUClast/D (ABCG2 rs2231148 AA, mean (SD)): 35.54 (21.89) | CK Cmax/D (ABCG2 rs2231148 AA, mean (SD)): 4.43 (2.92) | CK AUClast/D (ABCG2 rs2231148 AT, mean (SD)): 39.28 (26.36) | CK Cmax/D (ABCG2 rs2231148 AT, mean (SD)): 4.87 (3.24) | CK AUClast/D (ABCG2 rs2231148 TT, mean (SD)): 23.05 (8.91) | CK Cmax/D (ABCG2 rs2231148 TT, mean (SD)): 3.09 (1.18) | CK AUClast/D (ABCG2 rs2725248 AA, mean (SD)): 26.94 (18.76) | CK Cmax/D (ABCG2 rs2725248 AA, mean (SD)): 3.68 (2.42) | CK AUClast/D (ABCG2 rs2725248 CA, mean (SD)): 31.91 (15.94) | CK Cmax/D (ABCG2 rs2725248 CA, mean (SD)): 3.96 (1.89) | CK AUClast/D (ABCG2 rs2725248 CC, mean (SD)): 40.01 (16.71)
SMILES: CC(C)=CCC[C@](C)(O[C@@H]1O[C@H](CO)[C@@H](O)[C@H](O)[C@H]1O)[C@H]1CC[C@]2(C)[C@@H]1[C@H](O)C[C@@H]1[C@@]3(C)CC[C@H](O)C(C)(C)[C@@H]3CC[C@]12C [Ginsenoside compound K, 20-O-beta-D-glucopyranosyl-20(S)-protopanaxadiol]
